According to ChEMBL document CHEMBL3085764, “Azole-carbodithioate hybrids as vaginal anti-Candida contraceptive agents: design, synthesis and docking studies” (Eur J Med Chem, 2013):
Converted amounts (≈) assume the structure as drawn.

Experiments:
Sporothrix schenckii = assay: Antifungal activity against Sporothrix schenckii after 48 hrs by broth microdilution technique; type: functional, organism-based
Summary of the method: (§1)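 MIC by broth microdilution following NCCLS guidelines, in RPMI 1640 buffered with MOPS. Starting inoculum 1-5 × 10^3 CFU/mL. Plates incubated at 35 °C. MIC and IC50 read spectrophotometrically at 492 nm after 48 h.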

[1] = Growth inhibition of Lactobacillus acidophilus after 72 hrs by colony counting method
Summary of the method: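 Rogosa SL agar plates (7.5%, 0.132% acetic acid), with or without compound, inoculated with L. acidophilus (~70 […]/10 cm²). Incubated 72 h at 37 °C in 5% CO2/95% air. Colony number and size recorded. Value = average colony size (% of control) × colony number / 100.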

Trichomonas vaginalis = assay: Trichomonacidal activity against Trichomonas vaginalis after 48 hrs by trypan blue exclusion assay; type: functional; settings: read-out: MEC
Summary of the method: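 T. vaginalis in log phase, grown in TYM with 10% FCS, vitamin mixture and penicillin/streptomycin at 37 °C. DMSO stocks ([…]) serially diluted in TYM down to 0.1 µg/mL; DMSO/TYM vehicle controls. 5 × 10^4 trophozoites added and incubated anaerobically at 37 °C. Viability checked by trypan blue from 3 to 48 h. MIC = lowest concentration killing all cells by 48 h. Three repeats.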

[2] = Spermicidal activity in human semen assessed as sperm immobilization at 0.1 % w/v up to 30 seconds by phase contrast microscopy; type: functional
[3] = Spermicidal activity in human semen assessed as sperm immobilization at 1.0 % w/v up to 30 seconds by phase contrast microscopy; type: functional
Candida albicans [4] = assay: Antifungal activity against Candida albicans clinical isolate after 48 hrs by broth microdilution technique; type: functional, organism-based; summary of the method: as §1
Candida albicans [5] = assay: Antifungal activity against Candida albicans ATCC 10231 after 48 hrs by broth microdilution technique; type: functional, organism-based; settings: ATCC 10231, 48 h; summary of the method: as §1
Candida albicans [6] = assay: Antifungal activity against Candida albicans clinical isolate CDRI after 48 hrs by broth microdilution technique; type: functional, organism-based; summary of the method: as §1
Candida albicans [7] = assay: Antifungal activity against Candida albicans MTCC 183 after 48 hrs by broth microdilution technique; type: functional, organism-based; settings: MTCC 183, 48 h; summary of the method: as §1
Candida parapsilosis = assay: Antifungal activity against Candida parapsilosis ATCC 22019 after 48 hrs by broth microdilution technique; type: functional, organism-based; settings: Lodderomyces parapsilosis, ATCC 22019, 48 h; summary of the method: as §1
Candida albicans [8] = assay: Antifungal activity against Candida albicans after 48 hrs by broth microdilution technique; type: functional, organism-based; summary of the method: as §1
Klebsiella pneumoniae = assay: Antibacterial activity against Klebsiella pneumoniae after 48 hrs by broth microdilution technique; type: functional
Summary of the method: (§2)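 Broth microdilution following NCCLS guidelines in Mueller Hinton broth. Inoculum held at 1-5 × 10^3 cfu/mL. Plates incubated at 35 °C in a moist, dark chamber for 48 h. MIC and IC50 read spectrophotometrically at 492 nm.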

Staphylococcus aureus = assay: Antibacterial activity against Staphylococcus aureus ATCC 25923 after 48 hrs by broth microdilution technique; type: functional; settings: ATCC 25923, 48 h; summary of the method: as §2
Pseudomonas aeruginosa = assay: Antibacterial activity against Pseudomonas aeruginosa ATCC BAA-427 after 48 hrs by broth microdilution technique; type: functional; settings: ATCC BAA-427, 48 h; summary of the method: as §2
Escherichia coli = assay: Antibacterial activity against Escherichia coli ATCC 9637 after 48 hrs by broth microdilution technique; type: functional; settings: ATCC 9637, 48 h; summary of the method: as §2
Cryptococcus neoformans = assay: Antifungal activity against Cryptococcus neoformans after 48 hrs by broth microdilution technique; type: functional, organism-based; summary of the method: as §1
[9] = test system: Trichophyton mentagrophytes; assay: Antifungal activity against Trichophyton mentagrophytes after 48 hrs by broth microdilution technique; type: functional, organism-based; summary of the method: as §1
HeLa = assay: Cytotoxicity against human HeLa cells after 5 hrs by LDH assay
Aspergillus fumigatus = assay: Antifungal activity against Aspergillus fumigatus after 48 hrs by broth microdilution technique; type: functional, organism-based; summary of the method: as §1

Compound	IC50 (Sporothrix schenckii)	IC50 [1]	minimal effective concentration (Trichomonas vaginalis)	Activity [2]	Activity [3]	IC50 (Candida albicans [4])	IC50 (Candida albicans [5])	IC50 (Candida albicans [6])	IC50 (Candida albicans [7])	IC50 (Candida parapsilosis)	IC50 (Candida albicans [8])	MIC (Klebsiella pneumoniae)	MIC (Staphylococcus aureus)	MIC (Pseudomonas aeruginosa)	MIC (Escherichia coli)	IC50 (Cryptococcus neoformans)	IC50 [9]	IC50 (HeLa)	IC50 (Aspergillus fumigatus)
CCCCSC(=S)n1ccnc1	> 50 µg/mL	45.64 µg/mL (≈ 228 µM)	> 200 µg/mL	80%	100%	1.53 µg/mL (≈ 7.64 µM)	3.5 µg/mL (≈ 17.5 µM)	6.17 µg/mL (≈ 30.8 µM)	5.41 µg/mL (≈ 27 µM)	1.94 µg/mL (≈ 9.68 µM)	1.29 µg/mL (≈ 6.44 µM)	≥ 50 µg/mL	≥ 50 µg/mL	≥ 50 µg/mL	≥ 50 µg/mL	3.79 µg/mL (≈ 18.9 µM)	> 50 µg/mL	48.7 µg/mL (≈ 243 µM)	–
CCCCSC(=S)n1ccnc1C	5.71 µg/mL (≈ 26.6 µM)	220 µg/mL (≈ 1030 µM)	> 200 µg/mL	0%	100%	2.12 µg/mL (≈ 9.89 µM)	5.09 µg/mL (≈ 23.7 µM)	7.64 µg/mL (≈ 35.6 µM)	4.69 µg/mL (≈ 21.9 µM)	> 50 µg/mL	1.34 µg/mL (≈ 6.25 µM)	≥ 50 µg/mL	≥ 50 µg/mL	≥ 50 µg/mL	≥ 50 µg/mL	5.57 µg/mL (≈ 26 µM)	2.02 µg/mL (≈ 9.42 µM)	85.5 µg/mL (≈ 399 µM)	23.8 µg/mL (≈ 111 µM)
CSC(=S)n1cncn1	4.34 µg/mL (≈ 27.3 µM)	39.54 µg/mL (≈ 248 µM)	> 200 µg/mL	0%	100%	> 50 µg/mL	38 µg/mL (≈ 239 µM)	> 50 µg/mL	31.2 µg/mL (≈ 196 µM)	> 50 µg/mL	1.43 µg/mL (≈ 8.98 µM)	≥ 50 µg/mL	≥ 50 µg/mL	≥ 50 µg/mL	≥ 50 µg/mL	> 50 µg/mL	> 50 µg/mL	53.7 µg/mL (≈ 337 µM)	> 50 µg/mL
CCCCCCCCCc1ccc(OCCOCCOCCOCCOCCOCCOCCOCCOCCO)cc1 [NONOXYNOL 9]	–	21 µg/mL (≈ 34 µM)	37.4 µg/mL	100%	100%	–	–	–	–	–	–	–	–	–	–	–	–	37 µg/mL (≈ 60 µM)	–
